Data taken from the M2OR odorant receptor database.

Tests used:
Conditions in all cases: stereoisomer not certain
OR2G2 (Homo sapiens) = biological target: T1, OR2G2 (Homo sapiens) (UniProt Q8NGZ5)
T1 sequence (whole entry): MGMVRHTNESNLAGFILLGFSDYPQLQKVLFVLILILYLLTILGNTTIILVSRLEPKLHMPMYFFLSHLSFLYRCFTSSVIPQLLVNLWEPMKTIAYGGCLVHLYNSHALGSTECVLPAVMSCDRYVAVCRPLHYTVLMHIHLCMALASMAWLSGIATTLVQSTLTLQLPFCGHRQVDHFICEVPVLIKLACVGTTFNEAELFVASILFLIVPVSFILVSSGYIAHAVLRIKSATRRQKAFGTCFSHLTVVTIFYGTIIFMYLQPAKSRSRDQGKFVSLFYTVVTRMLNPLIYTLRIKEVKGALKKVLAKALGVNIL
Outline: (§1)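 Transient luciferase assays in mammalian cell lines were common, though methods varied by source. The values come from published papers and their supplementary material, with extra details from the original authors when needed. Responsive refers to a measured signal the original authors judged statistically different from baseline, and non-responsive (inactive) to the remainder.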

OR2D3 (Homo sapiens) = OR2D3 (Homo sapiens) (UniProt Q8NGH3)
OR2D3 (Homo sapiens), sequence (Q8NGH3 whole entry): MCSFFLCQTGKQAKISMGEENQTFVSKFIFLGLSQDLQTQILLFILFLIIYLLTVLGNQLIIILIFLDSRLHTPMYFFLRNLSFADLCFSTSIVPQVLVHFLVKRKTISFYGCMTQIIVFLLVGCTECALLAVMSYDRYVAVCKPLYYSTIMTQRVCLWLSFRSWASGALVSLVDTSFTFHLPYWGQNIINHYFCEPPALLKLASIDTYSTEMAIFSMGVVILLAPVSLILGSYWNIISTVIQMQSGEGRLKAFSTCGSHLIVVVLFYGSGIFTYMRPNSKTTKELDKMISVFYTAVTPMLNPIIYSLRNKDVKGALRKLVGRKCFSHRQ
Outline: as §1

OR2F1 (Homo sapiens) = OR2F1 (Homo sapiens) (UniProt Q13607)
OR2F1 (Homo sapiens), sequence (Q13607 whole entry): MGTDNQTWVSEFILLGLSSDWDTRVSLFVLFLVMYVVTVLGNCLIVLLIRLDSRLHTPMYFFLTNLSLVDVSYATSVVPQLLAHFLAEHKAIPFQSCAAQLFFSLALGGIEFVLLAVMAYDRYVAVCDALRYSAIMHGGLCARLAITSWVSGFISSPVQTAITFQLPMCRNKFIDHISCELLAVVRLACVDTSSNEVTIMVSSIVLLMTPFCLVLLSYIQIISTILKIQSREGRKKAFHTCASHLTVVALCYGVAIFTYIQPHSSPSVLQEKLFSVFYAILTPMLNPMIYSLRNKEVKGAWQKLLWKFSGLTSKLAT
Outline: as §1

OR2F2 (Homo sapiens) = OR2F2 (Homo sapiens) (UniProt O95006)
OR2F2 (Homo sapiens), sequence (O95006 whole entry): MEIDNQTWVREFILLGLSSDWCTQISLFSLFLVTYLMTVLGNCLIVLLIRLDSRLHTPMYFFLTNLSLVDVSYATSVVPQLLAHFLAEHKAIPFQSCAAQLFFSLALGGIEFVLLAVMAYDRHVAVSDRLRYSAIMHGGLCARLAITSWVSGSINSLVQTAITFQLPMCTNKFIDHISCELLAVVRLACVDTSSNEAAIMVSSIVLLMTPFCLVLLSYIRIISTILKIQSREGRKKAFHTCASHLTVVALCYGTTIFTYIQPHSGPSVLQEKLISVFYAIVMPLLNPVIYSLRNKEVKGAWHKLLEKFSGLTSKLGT
Outline: as §1

OR2G3 (Homo sapiens) = OR2G3 (Homo sapiens) (UniProt Q8NGZ4)
OR2G3 (Homo sapiens), sequence (Q8NGZ4 whole entry): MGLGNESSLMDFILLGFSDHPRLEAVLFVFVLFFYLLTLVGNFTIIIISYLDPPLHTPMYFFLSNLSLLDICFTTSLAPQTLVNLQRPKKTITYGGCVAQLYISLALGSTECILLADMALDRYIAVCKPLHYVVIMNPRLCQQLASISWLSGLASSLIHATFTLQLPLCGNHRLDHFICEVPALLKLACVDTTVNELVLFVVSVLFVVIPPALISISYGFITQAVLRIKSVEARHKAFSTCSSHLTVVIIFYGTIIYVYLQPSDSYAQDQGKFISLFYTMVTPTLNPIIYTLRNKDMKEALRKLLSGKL
Outline: as §1

OR2G6 (Homo sapiens) = OR2G6 (Homo sapiens) (UniProt Q5TZ20)
OR2G6 (Homo sapiens), sequence (Q5TZ20 whole entry): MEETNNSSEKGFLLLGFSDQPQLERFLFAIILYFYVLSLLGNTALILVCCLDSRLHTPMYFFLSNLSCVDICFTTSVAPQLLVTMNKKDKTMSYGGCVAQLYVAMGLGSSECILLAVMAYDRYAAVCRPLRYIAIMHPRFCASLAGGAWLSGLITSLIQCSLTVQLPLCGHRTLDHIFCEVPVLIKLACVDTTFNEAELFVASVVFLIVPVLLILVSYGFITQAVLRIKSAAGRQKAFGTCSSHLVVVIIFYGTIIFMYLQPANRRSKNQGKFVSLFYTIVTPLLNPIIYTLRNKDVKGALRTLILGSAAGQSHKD
Outline: as §1

OR2D2 S148P I163T M202T = test system: OR2D2 S148P I163T M202T
Outline: as §1

OR2D3 R155W = test system: OR2D3 R155W
OR2D3 R155W, sequence (as listed by the source, stated change not applied): as the sequence (Q8NGH3 whole entry) above, with R155W counted along it
Outline: as §1

OR2G2 L167P R236G = test system: OR2G2 L167P R236G
Outline: as §1

OR2G3 I289V = test system: OR2G3 I289V
OR2G3 I289V, sequence (as listed by the source, stated change not applied): as the sequence (Q8NGZ4 whole entry) above, with I289V counted along it
Outline: as §1

Measured: odorant receptor agonist call;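 further: active if original authors judged signal statistically different from baseline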

C=CCc1ccc(OC)cc1
inactive: OR2G2 (Homo sapiens)

Cc1c([N+](=O)[O-])c(C)c([N+](=O)[O-])c(C(C)(C)C)c1[N+](=O)[O-]
inactive: OR2D3 (Homo sapiens) | OR2F1 (Homo sapiens) | OR2F2 (Homo sapiens) | OR2G2 (Homo sapiens) | OR2G3 (Homo sapiens) | OR2G6 (Homo sapiens)

O=Cc1ccccc1
inactive: OR2G2 (Homo sapiens)

C=CCOC(=O)Cc1ccccc1
inactive: OR2D2 S148P I163T M202T | OR2D3 (Homo sapiens) | OR2D3 R155W | OR2F1 (Homo sapiens) | OR2F2 (Homo sapiens) | OR2G2 (Homo sapiens) | OR2G2 L167P R236G | OR2G3 (Homo sapiens) | OR2G3 I289V | OR2G6 (Homo sapiens)
